{
  "source": "paper PMC12824664",
  "about": "(Blood, 2025)",
  "key": {"wild type BTK": {"target": "wild type BTK (Homo sapiens, UniProt Q06187)", "sequence (Q06187 whole entry)": "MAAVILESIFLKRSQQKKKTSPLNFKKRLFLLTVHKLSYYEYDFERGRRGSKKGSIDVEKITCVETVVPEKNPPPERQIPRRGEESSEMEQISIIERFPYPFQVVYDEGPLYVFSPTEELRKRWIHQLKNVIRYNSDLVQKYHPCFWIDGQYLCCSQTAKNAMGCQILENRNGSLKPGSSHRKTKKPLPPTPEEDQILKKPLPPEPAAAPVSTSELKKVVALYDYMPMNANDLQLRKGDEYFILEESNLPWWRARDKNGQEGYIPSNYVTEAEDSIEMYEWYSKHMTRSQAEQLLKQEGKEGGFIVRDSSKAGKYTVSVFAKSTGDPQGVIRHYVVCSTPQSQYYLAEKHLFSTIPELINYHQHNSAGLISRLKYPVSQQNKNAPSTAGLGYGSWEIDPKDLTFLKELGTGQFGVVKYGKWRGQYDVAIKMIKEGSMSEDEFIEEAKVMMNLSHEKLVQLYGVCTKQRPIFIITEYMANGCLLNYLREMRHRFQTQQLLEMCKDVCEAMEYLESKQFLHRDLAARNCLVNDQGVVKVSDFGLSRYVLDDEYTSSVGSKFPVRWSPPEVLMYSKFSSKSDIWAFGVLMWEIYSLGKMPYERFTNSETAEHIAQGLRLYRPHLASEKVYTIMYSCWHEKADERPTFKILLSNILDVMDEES", "assay": "biochemical", "type": "binding", "details": "read-out: residence time t1/2"}, "[1]": {"tested_on": "relapsed/refractory chronic lymphocytic leukemia", "assay": "Phase 1/2 BRUIN trial, pirtobrutinib monotherapy, response per iwCLL 2018", "type": "in vivo, human", "summary_of_the_method": "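Relapsed/refractory CLL patients pretreated with covalent BTK inhibitors received test compound monotherapy in a multicenter phase 1/2 trial. Response followed iwCLL 2018 criteria, with data cutoff 5 May 2023. ORR was the proportion with best response of partial response with lymphocytosis or better, with 2-sided 95% CI from the exact binomial. PBMCs at baseline and progression underwent targeted NGS; a more sensitive assay had 0.5% VAF LoD.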"}, "[2]": {"tested_on": "BTK mutants with kinase activity (Y545N, V416L, T474I, C481S+T474I) in Ramos BTK KO cells", "type": "cell-based", "details": "variants with kinase activity vs wild type"}},
  "data": [
    {"smiles": "COc1ccc(F)cc1C(=O)NCc1ccc(-c2nn([C@@H](C)C(F)(F)F)c(N)c2C(N)=O)cc1", "note": "[Pirtobrutinib]", "values": [
      {"measurement": "residence time", "setting": "wild type BTK", "value": 336, "unit": "min"},
      {"measurement": "BOR", "setting": "[1]; 3 patients with detectable BTK L528W at baseline", "value": "partial response, stable disease, and PD"},
      {"measurement": "BOR", "setting": "[1]; 6 patients with detectable BTK T474x at baseline", "value": "PR (4), SD (1), and PD (1"},
      {"measurement": "Median PFS (95%CI)", "setting": "[1]; Patients with PD and longitudinal samples n=88", "value": 10.3, "unit": "months"},
      {"measurement": "patients who experienced PD on pirtobrutinib", "setting": "[1]; overall population, median follow-up of 29 months, 139 patients", "value": 57, "unit": "%"},
      {"measurement": "median PFS", "setting": "[1]; patients with baseline BTK T474x (standard and high sensitivity), 95% CI, 7.4-22.3", "value": 9.2, "unit": "months"},
      {"measurement": "sensitivity to inhibition in cellular BTK phosphorylation assays", "setting": "[2]", "value": "less sensitive"}
    ]}
  ]
}
